Source: ChEMBL document CHEMBL1142422, “Affinity purification and characterization of a key enzyme responsible for circadian rhythmic control of nyctinasty in Lespedeza cuneata L” (Bioorg Med Chem, 2008)
Active and inactive are the calls of the source. No cut-off for these calls is given here.

Tests used:
[1] = Binding affinity to leaf opening factor beta-glucosidase relative to potassium lespedezate; parameters: unit not given here
Outline: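 Purified LOFG was added to 25 mM acetate pH 4.5 containing 1 mM of each substrate analog, preincubated at 37 °C. The mixture was incubated 2 h at 37 °C, then stopped with 0.1 M Tris-HCl pH 9.0, bringing the pH to 8.0. The released aglycon was quantified by RP-HPLC, and activity was expressed relative to potassium lespedezate.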

[2] = Activity of leaf opening factor beta-glucosidase at pH 4.5
Outline: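 Purified leaf-opening factor β-glucosidase (LOFG) from L. cuneata leaves, assayed in 25 mM acetate pH 4.5 with potassium lespedezate at four substrate levels. The semicarbazone of the released α-keto acid was trapped with 1 mM semicarbazide and quantified by RP-HPLC after 2 h at 37 °C. Km was taken from a Lineweaver–Burk plot.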

Prunus dulcis = assay: Inhibition of Almond beta-glucosidase in acetate buffer at pH 5.0 at 1 mM
Outline: (§1)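 Commercial glycosidases were preincubated with varied inhibitor amounts for 15 min at 37 °C in 50 mM acetate buffer: pH 5.0 for the β-glucosidases and β-galactosidase, pH 6.8 for α-glucosidase. The matching p-nitrophenyl glycoside was then added, and the reaction was stopped with 0.5 M Na2CO3. p-Nitrophenol was read at 405 nm. Ki came from Lineweaver–Burk plots, and percent inhibition was also scored at 1 mM inhibitor.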

[3] = Inhibition of Aspergillus niger beta-glucosidase in acetate buffer at pH 5.0; outline: as §1
[4] = target: T1, Beta-galactosidase (Aspergillus oryzae) (UniProt Q2U7N3); assay: Inhibition of Aspergillus oryzae beta-galactosidase in acetate buffer at pH 5.0 at 1 mM; outline: as §1
T1 sequence (whole entry): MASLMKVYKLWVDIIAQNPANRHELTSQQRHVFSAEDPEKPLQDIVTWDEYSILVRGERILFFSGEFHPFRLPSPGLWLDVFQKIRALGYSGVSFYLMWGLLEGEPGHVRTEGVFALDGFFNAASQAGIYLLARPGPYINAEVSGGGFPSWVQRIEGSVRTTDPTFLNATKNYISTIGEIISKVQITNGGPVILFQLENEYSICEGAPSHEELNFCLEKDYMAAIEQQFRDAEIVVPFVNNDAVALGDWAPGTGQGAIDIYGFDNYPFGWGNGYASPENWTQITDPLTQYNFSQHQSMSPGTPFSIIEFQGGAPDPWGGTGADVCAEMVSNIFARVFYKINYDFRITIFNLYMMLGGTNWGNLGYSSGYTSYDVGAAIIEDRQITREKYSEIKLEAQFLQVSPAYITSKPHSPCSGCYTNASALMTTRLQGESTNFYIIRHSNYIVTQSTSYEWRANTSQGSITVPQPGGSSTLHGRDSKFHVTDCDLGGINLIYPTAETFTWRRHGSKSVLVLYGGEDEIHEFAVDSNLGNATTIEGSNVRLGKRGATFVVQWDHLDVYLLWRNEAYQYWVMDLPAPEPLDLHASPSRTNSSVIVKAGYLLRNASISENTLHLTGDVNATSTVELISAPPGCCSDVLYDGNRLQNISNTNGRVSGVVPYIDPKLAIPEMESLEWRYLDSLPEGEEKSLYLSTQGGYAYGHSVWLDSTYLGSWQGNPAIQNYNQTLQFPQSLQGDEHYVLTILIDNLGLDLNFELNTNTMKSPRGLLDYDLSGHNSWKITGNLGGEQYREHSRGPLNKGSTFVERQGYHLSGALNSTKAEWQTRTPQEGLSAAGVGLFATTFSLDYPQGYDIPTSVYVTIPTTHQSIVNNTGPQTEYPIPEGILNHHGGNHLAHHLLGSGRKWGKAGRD

[5] = Inhibition of Aspergillus niger beta-glucosidase in acetate buffer at pH 4.5
Outline: (§2)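 Aspergillus niger β-glucosidase was preincubated with inhibitor for 15 min at 37 °C before the p-nitrophenyl glucoside was added. Buffers were 25 mM acetate at pH 4.5–5.5 and 25 mM Bis-Tris at pH 6.0. The reaction was stopped with 0.5 M Na2CO3, and released p-nitrophenol was read at 405 nm. Ki was derived from Lineweaver–Burk plots.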

[6] = Inhibition of Aspergillus niger beta-glucosidase in acetate buffer at pH 5.5; outline: as §2
[7] = Inhibition of Aspergillus niger beta-glucosidase in acetate buffer at pH 6.0
[8] = tested on: Geobacillus stearothermophilus; assay: Inhibition of Bacillus stearothermophilus alpha-glucosidase in acetate buffer at pH 6.8 at 1 mM; outline: as §1

SMILES: O=C(O)/C(=C/c1ccc(O)cc1)O[C@@H]1O[C@H](CO)[C@@H](O)[C@H](O)[C@H]1O
- Activity [1]: 0

SMILES: O=C(O)/C(=C\c1ccc(O)cc1)O[C@@H]1O[C@H](CO)[C@@H](O)[C@H](O)[C@H]1O
- Km [2]: 548 µM

SMILES: O=C(O)/C(=C\c1ccc(O)cc1)O[C@@H]1O[C@H](CO)[C@H](O)[C@H](O)[C@H]1O
- Activity [1]: 0

SMILES: OC/C(=C\c1ccc(O)cc1)N[C@@H]1O[C@H](CO)[C@@H](O)[C@H](O)[C@H]1O
- Activity [1]: 113

SMILES: O=C(O)C(Cc1ccc(O)cc1)O[C@@H]1O[C@H](CO)[C@@H](O)[C@H](O)[C@H]1O (stereo partly drawn)
- Activity [1]: 26

SMILES: O=C(O)/C(=C/c1ccc(O)cc1)O[C@@H]1O[C@H](CO)[C@H](O)[C@H](O)[C@H]1O
- Activity [1]: 0

SMILES: OCC(=Nc1ccc(O)cc1)N[C@@H]1O[C@H](CO)[C@@H](O)[C@H](O)[C@H]1O
- inhibition (Prunus dulcis): < 90%
- Ki [3]: 1.3 µM
- Activity [4]: inactive
- Ki [5]: 3.5 µM
- Ki [6]: 1.33 µM
- Ki [7]: 4.12 µM
- Activity [8]: inactive
